These results are taken from ChEMBL document CHEMBL6177979, “Exploring the Phototherapeutic Applications of Mitochondria-Targeted COUPY Photocages of Antitumor Drugs” (J Med Chem, 2025).

As a reminder, the IC50 is the concentration needed to halve the response being measured.

A short description of data set [1]: Photophysical property of the compound assessed as fluorescence quantum yield. It counts as physicochemical. In short, it runs like this: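 Fluorescence quantum yield by the comparative method against cresyl violet in ethanol (ΦF 0.54). Optically matched solutions with absorbance below 0.1 at 540 nm excitation. Calculated from integrated emission, absorbance and refractive indexes.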

The nature of data set [2]: Induction of ROS generation in PBS buffer assessed as increase in singlet oxygen by measuring increase in SOSG fluorescence intensity at 10 uM irradiated with green light 505 nm 100 mW/cm2 for 15 mins by SOSG probe based analysis. It is filed as functional. In short, it runs like this: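 Cell-free fluorogenic probe test. Compound (10 μM) in PBS with 2% DMSO plus SOSG (5 μM, singlet oxygen) or DHR123 (10 μM, superoxide), irradiated with green LED light (505 ± 35 nm, 100 mW cm–2), with the rise in probe fluorescence followed. Positive references were Rose Bengal (SOSG) and methylene blue (DHR123). Scavenger controls used sodium azide-saturated PBS (singlet oxygen) or tiron-saturated PBS (superoxide).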

Data set [3] in a line: Drug accumulation in human HeLa cells assessed as mitochondrial localization at 2 uM incubated for 30 mins by Hoechst 33342 staining based live cell confocal microscopic analysis. It is filed as ADME. The following applies: 0.5 h. An outline of the steps:
(§1)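 Live HeLa cells (DMEM, 4.5 g/L glucose, 10% FBS, pen-strep) on glass-bottom dishes; 24 h after seeding, incubated 30 min at 37 °C with compound (1 or 2 μM) in DMEM + 10% FBS. Cells were washed three times with DPBS and imaged at 37 °C, 5% CO2 in phenol-red-free low-glucose DMEM. Excitation 561 nm, emission 570–670 nm. For co-staining, MitoTracker Green FM (0.1 μM) was co-incubated 30 min in nonsupplemented DMEM and excited at 488 nm.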

Data set [4] relates to HeLa. Briefly: Cytotoxicity against human HeLa cells assessed as reduction in cell viability at 100 uM incubated for 2 hrs under dark condition by MTT assay. It counts as functional, cell-based. An outline of the steps: (§2)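 HeLa or U87-MG cells seeded at 5000/well in DMEM with 10% FBS and 1% penicillin-streptomycin, grown 24 h. Compound added at 0–200 μM final (0.5% DMSO) for 1 h at 37 °C in the dark. Then 1 h dark or 550 nm pulsed LED (4 mW/cm2, 1 min on/1 min off; 7.2 J cm–2). Medium refreshed, 48 h incubation, MTT read-out. IC50 from sigmoidal dose–response curves, n = 3.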
On the technique in general: Tetrazolium dyes change colour on reduction, which living cells bring about.

The nature of data set [5]: Phototoxic index, ratio of IC50 for cytotoxicity against human HeLa cells assessed as reduction in cell viability incubated for 2 hrs under dark condition by MTT assay to IC50 for photocytotoxicity in human HeLa cells assessed as reduction in cell viability irradiated with 550 nm 4 mW/cm^-2 green-yellow […] and measured after 48 hrs by MTT assay. It is filed as toxicity, cell-based. The conditions noted are these: read-out: Ratio IC50. An outline of the steps:
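Phototoxic index is dark IC50 divided by light IC50, HeLa MTT assay. Cells had 1 h compound in the dark, then 1 h dark or 550 nm LED (4 mW/cm2 pulsed, 7.2 J cm–2), then 48 h after medium change.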

A short description of data set [6]: Induction of ROS generation in PBS buffer assessed as increase in superoxide anion radical level by measuring increase in DHR123 fluorescence intensity at 10 uM irradiated with 505 nm 100 mW/cm2 green light for 15 mins by DHR123 probe based analysis.
A short description of data set [7]: Induction of singlet oxygen quantum yield under irradiation with green light 505 nm 100 mW/cm2 by. It counts as functional. An outline of the steps:
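Singlet oxygen quantum yield measured in air-saturated DCM (bubbled 15 min). DPBF trap at ~1.0 absorbance (50 μM); compound absorbance set to 0.06 at 505 nm. Irradiated with LED at 505 ± 35 nm, 100 mW cm–2.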

Data set [8] is described as follows: Drug uptake in human HeLa cells assessed as increase in fluorescence intensity at 1 uM incubated for 30 mins by DAPI staining based confocal microscopic analysis. It is filed as ADME, cell-based. The conditions noted are these: 0.5 h. In short, it runs like this:
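HeLa cells seeded on glass-bottom dishes in DMEM with 10% FBS. After 24 h, incubated 30 min at 37 °C with compound (1 μM) in supplemented DMEM. Washed three times with DPBS, kept in phenol red-free low-glucose DMEM, imaged live by confocal with 561 nm excitation and 570–670 nm detection.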

Data set [9] in a line: Drug localization in lysosome of human HeLa cells at 1 uM incubated for 30 mins by Lysotracker green dye based confocal scanning microscopic analysis. It is filed as ADME, subcellular. The following applies: 0.5 h. In short, it runs like this:
(§3)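 HeLa cells incubated with compound (1 μM) for 30 min at 37 °C in nonsupplemented DMEM. LysoTracker Green FM added for the last 5 min and WGA Alexa Fluor 633 for the last 20 min. Cells washed with DPBS and imaged live by confocal at 37 °C: compound excited at 561 nm (570–670 nm), LTG at 488 nm, WGA at 633 nm. Pearson's coefficient from 5 stacks, about 25 cells each.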

A short description of data set [10]: Drug accumulation in human HeLa cells assessed as mitochondrial localization at 1 uM incubated for 30 mins by Hoechst 33342 staining based live cell confocal microscopic analysis. The conditions noted are these: 0.5 h. It is filed as ADME. An outline of the steps: as §1
Data set [11] is described as follows: Drug localization in mitochondria of human HeLa cells at 1 uM incubated for 30 mins by Mito-tracker green dye based confocal scanning microscopic analysis. It counts as ADME. The following applies: 0.5 h. An outline of the steps:
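Cells washed with DPBS and imaged live by confocal at 37 °C with 5% CO2: compound excited at 561 nm (detection 570–670 nm), MTG at 488 nm. Colocalization coefficients from 5 stacks of about 25 cells.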

Data set [12] can be described thus: Photochemical property of compound assessed as uncaging quantum yields. It counts as physicochemical. In short, it runs like this: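 Uncaging quantum yields derived from photon flux (DAE actinometry) together with photolysis rate parameters. Photolysis run in PBS/ACN 8:2 at 37 °C under a 530 nm-centred LED.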
A short description of data set [13]: Photoactivation of the compound in PBS/ACN incubated for 2 hrs by RP-HPLC analysis. The following applies: buffer. An outline of the steps:
(§4)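 Caged compound (20 μM) with 4-dimethylaminopyridine internal standard (20 μM) in PBS/ACN 8:2 at 37 °C. First held 2 h in the dark for stability, then irradiated with a 470–750 nm LED centred at 530 nm while stirred. Release followed by RP-HPLC with formic acid/water–ACN gradients.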

A short description of data set [14]: Photoactivation of the compound in PBS/ACN irradiation with visible light at 530 nm 150 mW cm2 incubated for 2 hrs by RP-HPLC analysis. More on the design: dose or concentration left out as unconfirmed. The conditions noted are these: buffer. In short, it runs like this: as §4
The nature of data set [15]: Drug localization in lysosome of human HeLa cells at 1 uM incubated for 30 mins by Lysotracker green dye based analysis. It counts as ADME, subcellular. The following applies: 0.5 h. In short, it runs like this:
as §3

Data set [16] is described as follows: Drug localization in lysosome of human HeLa cells at 1 uM incubated for 30 mins by wheat germ agglutinin alexa fluor 633 probe based analysis. It is filed as ADME, subcellular. The conditions noted are these: 0.5 h. In short, it runs like this: as §3
Data set [17] relates to HeLa. As to the kind of experiment: Photocytotoxicity in human HeLa cells assessed as reduction in cell viability irradiated with 550 nm 4 mW/cm^-2 green-yellow LED light for 1 hr and measured after 48 hrs by MTT assay. It is filed as toxicity, cell-based. The following applies: 49 h. An outline of the steps: as §2
In data set [18] the test system is HeLa. As to the kind of experiment: Photocytotoxicity in human HeLa cells assessed as reduction in cell viability irradiated with 550 nm 4 mW/cm^-2 green-yellow LED light for 1 hr and measured after 48 hrs in presence of CLB by MTT assay. It is filed as toxicity, cell-based. The conditions noted are these: 49 h. In short, it runs like this:
as §2

Data set [19] concerns HeLa. Briefly: Photocytotoxicity in human HeLa cells assessed as reduction in cell viability irradiated with 550 nm 4 mW/cm^-2 green-yellow LED light for 1 hr and measured after 48 hrs in presence of 4-PBA by MTT assay. It counts as toxicity, cell-based. The conditions noted are these: 49 h. In short, it runs like this:
as §2

A short description of data set [20]: Drug localization in […] of human HeLa cells at 1 uM incubated for 30 mins by Lysotracker green dye based confocal scanning microscopic analysis. The following applies: 0.5 h. It is filed as ADME, subcellular. An outline of the steps: as §3
The nature of data set [21]: Drug localization in Endosome of human HeLa cells at 1 uM incubated for 30 mins by wheat germ agglutinin alexa fluor 633 probe based analysis. It counts as ADME, subcellular. The following applies: 0.5 h. An outline of the steps:
as §3

The nature of data set [22]: Photocytotoxicity in human U-87 MG cells assessed as reduction in cell viability irradiated with 550 nm 4 mW/cm^-2 green-yellow LED light for […] and measured after 48 hrs by MTT assay. It counts as toxicity, cell-based, U-87MG ATCC. An outline of the steps:
as §2

Data set [23] deals with U-87 MG. As to the kind of experiment: Cytotoxicity against human U-87 MG cells assessed as reduction in cell viability incubated for 2 hrs under dark condition by MTT assay. It is filed as functional, cell-based, U-87MG ATCC. An outline of the steps: as §2
Data set [24] deals with U-87 MG. As to the kind of experiment: Cytotoxicity against human U-87 MG cells assessed as reduction in cell viability incubated for 2 hrs under dark condition by resazurin assay. The following applies: U-87MG ATCC. It counts as functional, cell-based.

Calls of active or inactive are those of the source. The calls are words filed in the database; no cut-off is given here.

Turning to `CCCCCC[n+]1ccc(/C(C#N)=C2/C=C(C(C)O)c3ccc(N(CC)CC)cc3O2)cc1.[Cl-]` (stereo not drawn), the Activity in data set [1] is given as 0.26. The outcome in data set [2] and in data set [6] was Active. The Drug uptake result in [3] is reported as “Active”. In data set [4], the IC50 is 27.2 µM. Further, the selectivity ratio at 48 h in data set [5] is 40.

Regarding `O=C(O)CCCc1ccc(N(CCCl)CCCl)cc1` [CHLORAMBUCIL], the IC50 in data set [4] is > 100 µM.

Take `CCCCCC[n+]1ccc(/C(C#N)=C2/C=C(C)c3ccc(N(CC)CC)cc3O2)cc1`: the outcome in [2] and in data set [6] was Active.

Take `CCCCCC[n+]1ccc(/C(C#N)=C2/C=C(C(C)OC(=O)CCCc3ccccc3)c3ccc(N(CC)CC)cc3O2)cc1.[Br-]` (stereo not drawn): the Activity in data set [1] is 0.23; in [7], 0.05; in [12], 3.89e-05; in data set [13], “Active”; in data set [14], “Active”. Moreover, the outcome in data set [2] and in [6] was Active. Also, the Drug uptake result in data set [8], in data set [9], in [10] and in data set [11] was “Active” each time. For the same compound, the IC50 in data set [4] came to 3.54 µM. In [5], the selectivity ratio at 48 h was 131.

With `CCN(CC)c1ccc2c(c1)O/C(=C(/C#N)c1cc[n+](CCC[N+](C)(C)C)cc1)C=C2C(C)OC(=O)CCCc1ccc(N(CCCl)CCCl)cc1.[Cl-].[Cl-]` (stereo not drawn), the Activity in data set [1] was 0.09; in data set [7] it was < 0.01; in data set [17] it was “Non-toxic”; in data set [18] it was “Non-toxic”; in data set [19], “Non-toxic”; in [12] it was 1.07e-05. In addition, the outcome in [13] and in data set [14] was Active. Besides, the result in data set [2] and in [6] was Active. The Drug uptake entry in [8], in [15], in [16], in [20] and in [21] was “Active” in each case. Also, the IC50 in [4] stood at 41 µM. Moreover, the selectivity ratio at 48 h in [5] was 3.7.

Take `O=C(O)CCCc1ccccc1`: in [4], the IC50 is > 100 µM.

As to `CCCCCC[n+]1ccc(/C(C#N)=C2/C=C(C(C)OC(=O)CCCc3ccc(N(CCCl)CCCl)cc3)c3ccc(N(CC)CC)cc3O2)cc1.[Cl-]` (stereo not drawn), the Activity in data set [1] was 0.07; in data set [7], < 0.01; in data set [17] it was “Non-toxic”; in data set [18], “Non-toxic”; in data set [19], “Non-toxic”; in data set [12] it was 1.3e-05. The result in data set [13] and in data set [14] was Active. Moreover, the result in data set [2], in data set [24] and in data set [6] was Active. Also, the Drug uptake entry in [8], in data set [9] and in data set [11] was “Active” in each case. For the same compound, the IC50 in data set [4] is 3.76 µM; in data set [23] it was 6.72 µM. For the same compound, the selectivity ratio at 48 h in [5] amounted to 40. The concentration for half-maximal inhibition (IC50) at 48 h in data set [22] worked out at 0.12 µM.
